# Compounds with a hit are over-represented: about 3.7% of the library has one in this group of screens.
# Dynein transport: inhibitors of GR-EGFP nuclear translocation, primary screen, dynein cargo transport inhibitor project, imaging, high-content, 3617.4 mouse cells. test concentration mostly 20 µM; stimulated with dexamethasone, 1 µM; active compounds read low. 220,000 tested, 0.47% active. z-score, hits read low;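 active means plate z-score of nuclear minus cytoplasmic receptor signal below a set negative limit, without overly bright fluorescence or cell loss, cut at about -3.5 in these data, passing the limit was not always enough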;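 further: z-score of nuclear minus cytoplasmic ring GR-EGFP intensity difference per well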
#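 Buffer or medium: Induction medium lacking tetracycline, stripped serum | Also added: Dexamethasone agonist, 1.0 µM final, for 30 min | Timing: 48 h induction, 1 h compound, 30 min dex at 37 °C | Detection: Formaldehyde fixation, Hoechst nuclear stain, 10x automated fluorescence imaging | Measure: Nuclear versus cytoplasmic GR-EGFP signal, averaged per well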
# MDM2 E3 inh: MDM2-luciferase reporter signal enhancers, primary screen, MDM2 E3 ligase inhibitor project, cell-based, luminescence, 1536-well; cell-based MDM2 ubiquitination luciferase reporter, 2 h; 0 = plate control, 100 = twice control, blank-subtracted; signal enhancement, % at 5 µM; 210,000 tested, 0.11% active; AID 1230, 2008;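 active means signal enhancement of 30% or more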;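 further: luminescence tracks abundance of the self-degrading MDM2-luciferase fusion protein; higher signal means inhibition of MDM2 E3 ligase activity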
#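 system = mammalian cells stably expressing self-ubiquitinating, self-degrading MDM2 E3–luciferase fusion | quantity = 2000 cells per well seeded | incubation = 4 h cell settling then 2 h compound exposure, 37 °C | signal = SteadyLite luminescence, 15 min reagent step | benchmarks = plate control and blank wells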
# CHOP UPR activ: activators of apoptotic CHOP UPR arm, primary screen, cell-based, CHO-CHOP luciferase reporter, luminescence, uHTS | UPR activation; percent of tunicamycin response over DMSO baseline | activation, % at 10 µM | 330,000 tested, 0.34% active | AID 449763, 2010;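 active means at 10 µM dose, activation of 40% or more, normalized to positive control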
#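 System: CHO CHOP reporter cells. Amount: 500 cells per well. Buffer or medium: F12 medium, 10% FBS. Compound dosing: one dose, 10 µM in 0.5% DMSO. Incubation: 6 h compound exposure at 37 °C after overnight seeding. Technique: Steady-Glo luciferase luminescence. Benchmarks: tunicamycin and DMSO controls.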
# B2AR ag: beta2AR agonists driving receptor internalization, primary screen, cell-based, FAP fluorogen, flow cytometry. AID 504454, 2011. Am2.2-beta2AR cells. 340,000 tested, 0.43% active. Beta-2 adrenergic receptor (Homo sapiens), P07550. response, % (test concentration not listed);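 active means response above a set limit, near 3 SD of response in nonfluorescent compounds, cut at about 42% in these data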
# Mdm2 MdmX PPI: inhibitors of human Mdm2-MdmX association, primary screen, cell-based, luminescence, split luciferase, SaOS-2, uHTS; inhibition, % at 8 µM; SaOS-2 split-luciferase Mdm2/MdmX complementation; Protein Mdm4 (Homo sapiens) + E3 ubiquitin-protein ligase Mdm2 (Homo sapiens), …; 330,000 tested, 3% active;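 active means inhibition of at least 50% at 8 µM in the primary screen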
# Target sequence (O15151 whole entry, looked up): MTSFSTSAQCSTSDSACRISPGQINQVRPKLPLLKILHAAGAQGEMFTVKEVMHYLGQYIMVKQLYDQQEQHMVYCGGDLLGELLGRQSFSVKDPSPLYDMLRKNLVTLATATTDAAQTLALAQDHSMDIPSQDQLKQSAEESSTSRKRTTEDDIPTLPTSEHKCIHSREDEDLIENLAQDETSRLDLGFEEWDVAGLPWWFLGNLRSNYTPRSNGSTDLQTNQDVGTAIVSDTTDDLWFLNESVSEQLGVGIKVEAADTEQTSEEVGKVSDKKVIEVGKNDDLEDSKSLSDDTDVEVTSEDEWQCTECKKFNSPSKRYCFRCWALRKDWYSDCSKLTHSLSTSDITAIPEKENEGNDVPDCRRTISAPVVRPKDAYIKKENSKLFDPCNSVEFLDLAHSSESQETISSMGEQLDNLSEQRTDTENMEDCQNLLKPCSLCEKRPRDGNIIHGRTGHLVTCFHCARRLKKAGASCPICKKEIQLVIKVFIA
# Target sequence (Q00987 whole entry, looked up): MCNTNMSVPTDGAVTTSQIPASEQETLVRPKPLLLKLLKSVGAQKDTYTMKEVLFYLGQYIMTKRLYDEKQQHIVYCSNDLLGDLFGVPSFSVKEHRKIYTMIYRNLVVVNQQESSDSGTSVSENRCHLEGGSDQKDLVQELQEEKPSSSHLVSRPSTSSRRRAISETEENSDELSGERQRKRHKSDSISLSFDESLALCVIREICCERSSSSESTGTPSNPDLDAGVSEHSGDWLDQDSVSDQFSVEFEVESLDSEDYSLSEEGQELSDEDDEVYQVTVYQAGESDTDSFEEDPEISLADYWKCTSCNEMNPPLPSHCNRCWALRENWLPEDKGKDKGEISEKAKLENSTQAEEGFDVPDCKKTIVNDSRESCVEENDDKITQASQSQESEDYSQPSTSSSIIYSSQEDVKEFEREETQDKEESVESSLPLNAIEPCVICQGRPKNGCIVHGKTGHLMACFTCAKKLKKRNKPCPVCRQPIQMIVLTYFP
# UPR XBP1 act: activators of adaptive XBP1 UPR arm, primary screen, cell-based, CHO-XBP1 luciferase reporter, luminescence, uHTS; AID 463104, 2010; activation, % at 20 µM; 330,000 tested, 0.33% active; IRE1-XBP1 UPR activation; percent of tunicamycin response, DMSO as zero;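 active means versus positive control, 20 µM dose yields 30% or more activation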
#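 Material: IRE1-XBP1 luciferase reporter CHO line / Quantity: one thousand reporter cells per well / Buffer or medium: F12 with 10% serum / Compound: 20 µM single concentration, DMSO 1% / Times: 6 h treatment, 37 °C / Detection: Steady-Glo luciferase glow luminescence, 10 min after reagent addition / Benchmarks: tunicamycin high, DMSO low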
# Dynein confirm: dynein cargo transport inhibitors, GR-EGFP translocation, confirmation, imaging, high-content imaging, GR-EGFP cells | shares compounds with Dynein transport | calls only at 20 µM | 1,000 tested, 69% active | 3617.4 GR-EGFP nuclear translocation imaging, dexamethasone-induced;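 active means inhibition of receptor movement into the nucleus at or above a set limit in both runs, with normal cell brightness and cell count; inconclusive means limit reached in only one run, brightness and count normal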;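 further: dexamethasone at 1 µM final in well for 30 min; nuclear minus cytoplasmic GR-EGFP mean intensity difference in channel 2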
# Hits are given with their value; i = inactive; ? = inconclusive; nt = no result shown; + = active, no number.
SMILES,Dynein transport,MDM2 E3 inh,CHOP UPR activ,B2AR ag,Mdm2 MdmX PPI,UPR XBP1 act,Dynein confirm
O=C(/C=C/c1ccncc1)c1ccc2c(c1)OCCO2,-5.4,i,i,i,i,i,+
CC1(C)CC(=O)C2=C(C1)OC(N)=C(C#N)C2C#Cc1ccccc1 (stereo unspecified),-5.4,i,i,i,i,i,+
COc1ccc(N(CC(=O)NN=C2CCN(C)CC2)S(=O)(=O)c2ccc(NC(C)=O)cc2)cc1,nt,nt,i,i,i,i,nt
Cc1ccc(C(=O)NCCN2C3=NC[C@H](Cc4ccc(O)cc4)N3C[C@H]2Cc2ccc(O)cc2)cc1Br,i,i,i,i,i,i,nt
COCCOC(=O)c1[nH]c2c(c1C)C(=O)CC(c1cc(OC)ccc1OC)C2 (stereo unspecified),i,i,i,i,i,i,nt
Cc1nc2ccccc2c2oc(C(=O)N3CCN(C(=O)c4ccco4)CC3)cc12,i,i,i,i,i,i,nt
CCOC(=O)CCSc1nc(C)cc(C(F)(F)F)c1C#N,i,i,i,i,i,i,i
CCc1ccccc1NC(=O)CN(C)C(=O)Cn1ncc(Cl)c(Cl)c1=O,-3.7,i,nt,i,nt,nt,+
CC1=Nc2ccccc2/C1=C/c1nc(-c2ccc(C)s2)oc1O,i,i,i,i,i,i,?
CC[n+]1c(/C=C2\Sc3ccccc3N2C)ccc2cccc(C)c21,-8.5,i,nt,nt,nt,nt,+
CCCCc1ccc(/C=C2\C(=O)c3ccccc3C(O)=C2C(=O)OCC)cc1,-4.2,i,i,nt,i,i,+
Cc1[nH]c2ccccc2c1/C=N/NC(=O)CCC(=O)NCc1ccccc1,i,i,i,i,i,i,nt
O=C(NC1CCCCC1)C(c1cccnc1)N(C(=O)CCl)c1ccc(F)cc1 (stereo unspecified),-4.4,i,nt,i,nt,nt,+
Cc1cc(-c2cccs2)c2c(N)c(C(=O)c3ccc4c(c3)OCO4)sc2n1,i,i,i,i,i,i,?
COc1ccc(OCc2cc(C(=O)O)c(C)o2)cc1,i,i,i,nt,i,i,nt
CC1OC(OC2C(OC3C(O[C@H]4CC[C@]5(C)C6C=C[C@]78OC[C@@]9(CC[C@@H](C)[C@H](C)C97)[C@H](O)C[C@@]8(C)[C@]6(C)CC[C@H]5C4(C)C)OC(C)C(O)C3O)OC(CO)C(O)C2O)C(O)C(O)C1O (stereo partly specified),-3.9,i,nt,nt,nt,nt,i
BrC(=C\c1ccccc1)/C=N/n1cnnc1,-3.7,i,nt,i,nt,nt,+
CCOC(=O)c1sc(NC(=O)CSc2nc(C)cc(C)n2)c(C#N)c1C,i,i,i,i,i,i,nt
COC(=O)c1ccc(C)c(NC(=O)CCCN2C(=O)NC(C)(C)C2=O)c1,nt,nt,i,i,i,i,nt
COc1ccc(C(=O)OCC(=O)c2ccc(C3CCCCC3)cc2)cc1,i,i,i,i,i,i,nt
Cc1cccc(NC(=O)CCC(=O)OCC(=O)c2ccc(Oc3ccc([N+](=O)[O-])cc3)cc2)c1,-4.4,nt,i,i,i,i,?
O=C(c1ccccc1)N1CCN(CC(O)COc2cccc3ccccc23)CC1 (stereo unspecified),nt,nt,i,i,i,i,nt
COc1ccc(C(=O)c2sc3nc(C)cc(-c4cccs4)c3c2N)cc1,i,i,nt,i,nt,nt,?
O=C(Cn1cnc2c(nnn2Cc2ccc(F)cc2)c1=O)Nc1cccc(F)c1,i,i,i,i,i,i,nt
COc1ccc(CN(C)C(=O)CCl)cc1,-4.4,i,nt,i,nt,nt,+
SMILES,Dynein transport,MDM2 E3 inh,CHOP UPR activ,B2AR ag,Mdm2 MdmX PPI,UPR XBP1 act,Dynein confirm
CCOC(=O)c1c(NC(=O)CCl)sc(CN(C)C)c1-c1ccccc1,-5.2,i,i,i,i,i,+
Cc1ccc(N2C(=N)/C(=C3/Nc4ccccc4S3)C(c3ccccc3)C2=O)cc1 (stereo unspecified),-3.6,i,nt,i,nt,nt,+
COc1cc(CC(=O)NCC(C)(C)N2CCOCC2)cc(OC)c1OC,nt,nt,i,i,i,i,nt
CCOC(=O)c1c(NC(=O)/C=C/C(=O)O)sc(C)c1-c1ccc(Cl)cc1,-8.2,i,i,i,i,i,+
Cc1ccc(N=C2N=C(N)c3ccccc32)cc1C,i,nt,i,i,i,i,nt
CCOC(=O)C1=C(N)n2c(s/c(=C\c3ccco3)c2=O)=C(C(=O)OC(C)C)C1c1ccco1 (stereo unspecified),i,i,i,65,i,i,nt
CC(C)N1C/C(=C/c2cccnc2)C(=O)/C(=C/c2cccnc2)C1,-4.2,i,nt,i,nt,nt,+
CC(=O)Nc1ccc(NC(=O)Cc2sc(-c3cccnc3)nc2-c2ccc(C)cc2)cc1,i,i,i,i,i,i,nt
CCN(CC)Cc1cc(O)c(CN(CC)CC)cc1O,-4.9,i,nt,i,nt,nt,+
COC(=O)C1=C(C)N(Cc2ccco2)C(=O)/C1=C\c1ccc([N+](=O)[O-])cc1,-3.6,i,i,i,i,i,+
CCCCN(CC)c1nc(-c2ccncc2)nc2ccccc12,i,i,i,i,i,i,nt
N#C/C(=C\c1ccc(N2CCOCC2)c([N+](=O)[O-])c1)c1nc2ccccc2[nH]1,i,i,i,i,i,i,nt
COC1=C(C)C(O)=C(C(=O)/C=C/c2ccccc2)C(=O)C1(C)C,-5.2,i,i,i,i,i,+
O=C(CN1CCCc2ccccc21)NC(=O)NC1CCCCC1,i,i,i,i,i,i,i
COCCN(CC(=O)NC1CCCCC1)C(=O)/C=C/C(=O)c1ccc(OC)cc1O,-3.7,i,nt,91,nt,nt,+
CCOc1ccc(C(=O)NCC(=O)NNC(=O)CN(C)S(=O)(=O)c2ccc(Cl)cc2)cc1OCC,nt,nt,nt,i,nt,nt,nt
CCOc1ccc(CCNC(=O)c2cn(C)c3ccc(S(=O)(=O)N4CCOCC4)cc3c2=O)cc1OCC,nt,nt,i,i,i,i,nt
CC(=O)C(=Cc1ccc(C(=O)O)cc1)C(C)=O,i,i,i,i,i,i,nt
O=C(CC1Sc2ncnn2C1=O)Nc1ccc(Cl)cc1 (stereo unspecified),-3.6,i,i,nt,i,i,i
c1cncc(-c2nc(-c3ccco3)cs2)c1,-4.5,i,i,i,i,i,i
CC(=O)c1ccc(NC(=O)C2=CC(c3cccs3)=NS(=O)(=O)N2C)cc1,nt,nt,i,i,i,i,nt

# Source: PubChem BioAssay
